Assay outcomes from PubChem.
SIAE primary: human SIAE inhibitors, primary screen, biochemical, fluorescence polarization, FP-Rh probe, 1536-well HTS. Sialate O-acetylesterase (Homo sapiens), Q9HAT2. SIAE FP-Rh probe binding. inhibition, % at 9.66 µM. 370,000 tested, 0.69% active;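 active = inhibition above a cutoff: mean of compounds within the control limits plus 3 SD of those, cut at about 17% in these data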;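 also: 0% = plate median of compound wells and 100% = probe without SIAE protein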
PRMT1 inh: PRMT1 methyltransferase inhibitors, primary screen, biochemical, fluorescence polarization. recombinant PRMT1, activity-based probe fluorescence polarization. 370,000 tested, 1.3% active. inhibition, % at 2.79 µM;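 active = inhibition above about 21% made by adding two undisclosed values, limit read from the data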
Target sequence (Q99873 whole entry, looked up): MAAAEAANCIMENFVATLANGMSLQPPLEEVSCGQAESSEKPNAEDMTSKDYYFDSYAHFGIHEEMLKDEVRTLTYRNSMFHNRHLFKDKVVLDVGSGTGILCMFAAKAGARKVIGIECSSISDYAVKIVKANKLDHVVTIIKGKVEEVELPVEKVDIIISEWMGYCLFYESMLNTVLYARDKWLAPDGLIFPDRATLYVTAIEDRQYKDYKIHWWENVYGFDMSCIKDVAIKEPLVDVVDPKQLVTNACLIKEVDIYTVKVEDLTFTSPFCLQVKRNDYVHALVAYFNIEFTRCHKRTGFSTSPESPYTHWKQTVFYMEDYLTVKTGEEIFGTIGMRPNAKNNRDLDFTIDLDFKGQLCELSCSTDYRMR
HTRA1 inh: HTRA1 serine protease inhibitors, primary screen, biochemical, fluorescence polarization, HTS | Q92743 | recombinant HTRA1, FP-rhodamine activity-based probe | inhibition, % at 5.96 µM | 340,000 tested, 0.5% active; in the data active = inhibition above about 36%;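 also: 0% = enzyme with DMSO and 100% = wells lacking enzyme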
TCR-CD3 inh: inhibitors of human TCR-CD3 interaction, primary screen, biochemical, fluorescence, TAMRA-labeled TCR probe. inhibition, % at 9.4 µM. T-cell receptor (TCR). 360,000 tested, 0.37% active;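 also: recombinant mutant TCR 2C K166C tagged with TAMRA read by polarization; 0% = receptor in buffer alone and 100% = receptor with positive control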
mABHD4 FP: ABHD4 inhibitors, primary screen, biochemical, fluorescence polarization, mouse. (Lyso)-N-acylphosphatidylethanolamine lipase (Mus musculus), Q8VD66. purified mABHD4, FP-Rh probe fluorescence polarization. inhibition, % at 8.92 µM. 370,000 tested, 0.54% active. AID 720543, 2013;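 active = inhibition exceeding the mean over every tested compound plus 3 SD, cut at about 30% in these data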;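 also: 0% = plate median of compound wells and 100% = S159A mutant with DMSO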
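Test system: mouse ABHD4 enzyme, wild type. Reagent: FP-Rh fluorescent activity-based probe, added after compound pre-incubation. Timing: pre-incubation 45 min, probe exposure 60 min, at 25 °C. Technique: FP readout, ex 525 nm / em 598 nm. Benchmarks: high control S159A mutant with DMSO, low control median of compound wells.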
HTRA1 conf: HTRA1 protease inhibitors, retest, confirmation, biochemical, fluorescence polarization | shares compounds with HTRA1 inh | recombinant HTRA1, FP-rhodamine activity-based probe | inhibition, % at 5.96 µM | 1,600 tested, 66% active | AID 540248, 2011;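 active = mean inhibition over three repeats above a set limit taken from the earlier primary screen, cut at about 37% in these data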;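 also: 0% = HTRA1 with DMSO and 100% = wells lacking HTRA1; inhibitors block probe binding so polarization drops and inhibition rises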
BSA TAMRA ctr: compounds interfering with TAMRA-BSA probe, counter-screen for TCR-CD3 interaction inhibitor project, biochemical, fluorescence, TAMRA-labeled BSA | shares compounds with TCR-CD3 inh | TAMRA-labeled BSA probe fluorescence counterscreen | inhibition, % at 9.4 µM | 1,200 tested, 10% active; in the data active = inhibition above about 23%;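 also: 0% = buffer low control and 100% = reference high control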
TCR-CD3 conf: TCR-CD3 interaction inhibitors, retest, confirmation, biochemical, fluorescence, TAMRA-labeled TCR probe; shares compounds with TCR-CD3 inh; TAMRA-labeled TCR probe fluorescence binding assay; inhibition, % at 9.4 µM; 1,200 tested, 48% active; AID 652036, 2013
mABHD4 conf: ABHD4 inhibitors, retest, confirmation, biochemical, fluorescence polarization, mouse | shares compounds with mABHD4 FP | purified mABHD4, FP-Rh probe fluorescence polarization | inhibition, % at 8.92 µM | 1,800 tested, 55% active | AID 720658, 2013;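 active = mean inhibition across replicates above the hit cutoff set in the primary screen, cut at about 30% in these data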;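 also: 0% = wild-type ABHD4 with DMSO and 100% = catalytically dead S159A mutant with DMSO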
SIAE inh conf: human SIAE inhibitors, retest, confirmation, biochemical, fluorescence polarization, FP-Rh probe, triplicate | shares compounds with SIAE primary | SIAE FP-Rh activity-based probe | inhibition, % at 9.66 µM | 2,300 tested, 13% active | AID 1117263, 2014;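 active = mean inhibition of the replicates above the hit cutoff set in the primary screen, cut at about 17% in these data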;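 also: 0% = SIAE with DMSO and probe and 100% = probe without SIAE; inhibitors lower polarization as more probe stays unbound to SIAE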
Active calls of the source: *; . = no result shown. Rows were chosen to be rich in hits. Some 2.5% of all compounds tested hit in one or more screens of this group. Rule as the data show it, unless noted: active = inhibition above about 19%; inactive = the rest.

SMILES | SIAE primary | PRMT1 inh | HTRA1 inh | TCR-CD3 inh | mABHD4 FP | HTRA1 conf | SIAE inh conf | others
Cc1cc(C(=O)COc2cccc3cccnc23)c(C)n1C | 23* | 20 | 80* | 11 | 74* | 16 | 5 | mABHD4 conf=12
O=C(N/N=C/c1cc2c3c(c1O)CCCN3CCC2)c1ccccc1O | 43* | 17 | 51* | 69* | 44* | 58* | 36* | BSA TAMRA ctr=31*;TCR-CD3 conf=68*;mABHD4 conf=22
CCOC(=O)[C@@]12CCC3=C1N(CCC3)C(=O)[C@H](CC(=O)NCc1ccc(C)o1)C2 | 5 | -2 | . | . | 2 | . | .
CCOc1ccc(OCC(O)CNC2CCN(Cc3ccccc3)CC2)cc1 (stereo unspecified) | 3 | -4 | 1 | -9 | -2 | . | .
Oc1c(Br)cc(Br)cc1CNc1cccc2cccnc12 | 32* | 12 | 70* | 6 | 56* | 32 | 15 | mABHD4 conf=-10
Cc1cccc(NC(=O)C2CCCN(c3nnc(-n4cccc4)s3)C2)c1C (stereo unspecified) | 0 | 2 | . | . | -7 | . | .
O=C1CCCC(O)=C1N=Nc1ccc(C(=O)O)cc1 | 66* | 6 | 40* | 18 | 29 | 12 | -2
CCCCN1CCS(=O)(=O)N(Cc2cn(Cc3cccc(Cl)c3)nn2)C(C(=O)OC)C1 (stereo unspecified) | -1 | -1 | . | . | -4 | . | .
CC(/C=N/NC(=O)CSc1nnc(SCc2ccc(C)cc2)s1)=C\c1ccco1 | -5 | 1 | . | . | -10 | . | .
O=C(/C=C/c1ccc(O)c(O)c1)NC(=O)c1ccccc1O | 1 | 13 | 65* | 24* | 57* | 62* | . | BSA TAMRA ctr=-18;TCR-CD3 conf=21*;mABHD4 conf=36*
O=C(NCCN1CCC(Cc2ccccc2)CC1)C1CCCN(S(=O)(=O)c2ccc(Br)s2)C1 (stereo unspecified) | -5 | -8 | . | . | 11 | . | .
COc1cc(-c2ccc(Nc3ccccc3C(=O)O)c(OC)c2)ccc1Nc1ccccc1C(=O)O | 30* | 8 | 42* | 10 | 54* | 56* | 22* | mABHD4 conf=80*
O=C1C=C(Nc2cccc3cccnc23)c2ccccc2C1=O | 19* | 9 | 42* | 14 | 59* | 39* | 4 | mABHD4 conf=25
O=C(c1ccco1)N1CCC(Oc2cccnc2)CC1 | -3 | -6 | . | . | 5 | . | .
CCOc1ccccc1CNc1ccc(O)cc1 | 34* | 19 | 61* | 21* | 57* | 24 | 6 | BSA TAMRA ctr=6;TCR-CD3 conf=6
COCCN=c1scc(-c2ccco2)n1/N=C/c1ccc(O)c(O)c1O | 28* | 40* | 68* | 26* | 60* | 78* | -4 | BSA TAMRA ctr=-28;TCR-CD3 conf=24*;mABHD4 conf=62*
O=C(Sc1cccc2cccnc12)c1ccccc1Br | 2 | 15 | 11 | -2 | -7 | . | .
Cc1cccc(NNC(=O)C(=O)NNc2cccc(C)c2)c1 | 11 | -5 | . | 5 | 10 | . | .
CN(/N=C/c1ccc(O)cc1O)c1ncc(C(F)(F)F)cc1Cl | 19* | 0 | 56* | -5 | 7 | 89* | 2
COc1cc(OC)c(OC)cc1/C=N/Nc1nc2ccccc2[nH]1 | 8 | 0 | 14 | 1 | 21 | . | .
